Results published in ChEMBL document CHEMBL1134609, “Dinuclear alkyldiamine platinum antitumor compounds: a structure-activity relationship study” (J Med Chem, 2001).
pIC50: −log10 of the molar value.

Tests used:
[1] = test system: L1210/2; test: Cytotoxicity in cisplatin-resistant L1210/2 cell lines; type: functional, cell-based, Mus musculus
Summary of the method: (§1)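 Murine leukemia L1210/0 (wild-type) or L1210/2 (cisplatin-resistant) cells in McCoy's 5a + 10% FCS with penicillin/streptomycin; 5 × 10⁴ cells/mL pre-cultured 24 h at 37 °C, 5% CO2. Then treated with at least three platinum concentrations (fresh water stocks diluted in medium). Cells counted in a counting chamber after 72 h. IC50 = concentration reducing growth to 50% of control; each concentration tested in ≥2 independent experiments.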

[2] = test system: L1210; test: Cytotoxicity against L1210/0 cell line of murine leukemia; type: functional, cell-based, Mus musculus; summary of the method: as §1
[3] = Resistance factor was determined using the ratio of cytotoxicity of both the cell lines; type: functional

Row | Sequence | pIC50 [1] | pIC50 [2] | RF [3]
1 | CISPLATIN [listing 1 of 2 here] | 5.34 | 5.82 | 
2 | CISPLATIN [listing 2 of 2 here] |  |  | 3.1
3 | TRANSPLATIN [listing 1 of 2 here] | 4.66 | 4.80 | 
4 | TRANSPLATIN [listing 2 of 2 here] |  |  | 1.4
